The list is not random: actives were taken first. Their share in the collection is about 1.9%.
M4 ag – human M4 muscarinic receptor agonists, primary screen, CHO-K1 cells, Fluo-8 calcium fluorescence | Muscarinic acetylcholine receptor M4 (Homo sapiens), P08173 | CHO-K1 hM4/Gqi5; vehicle 0%, full acetylcholine response 100% | activation, % at 3 µM | actives 0.14% (n = 360,000);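 active = activation above the run mean over all test wells plus 3 SD, cut at about 32% in these data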;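 also: peak over basal fluorescence ratio per well then scaled between controls; 0% = DMSO wells and 100% = acetylcholine at EC100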
Target sequence (P08173 whole entry, looked up): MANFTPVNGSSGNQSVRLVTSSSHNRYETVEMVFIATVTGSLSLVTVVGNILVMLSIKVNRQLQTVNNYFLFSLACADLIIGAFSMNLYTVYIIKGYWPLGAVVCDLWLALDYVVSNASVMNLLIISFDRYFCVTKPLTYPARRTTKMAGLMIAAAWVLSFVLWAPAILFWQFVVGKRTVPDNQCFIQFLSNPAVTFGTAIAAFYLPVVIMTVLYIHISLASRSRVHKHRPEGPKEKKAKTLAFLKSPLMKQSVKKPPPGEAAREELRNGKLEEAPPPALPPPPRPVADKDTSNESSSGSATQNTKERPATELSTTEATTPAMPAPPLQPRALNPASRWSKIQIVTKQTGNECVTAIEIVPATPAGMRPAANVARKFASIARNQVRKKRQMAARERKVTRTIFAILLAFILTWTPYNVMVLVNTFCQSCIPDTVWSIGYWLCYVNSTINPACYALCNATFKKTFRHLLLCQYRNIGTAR
M4 antag – human M4 muscarinic receptor antagonists, primary screen, CHO cells, Fluo-8 calcium fluorescence | Muscarinic acetylcholine receptor M4 (Homo sapiens), P08173 | CHO-hM4 cells, ACh EC80 | inhibition, % at 3 µM | actives 0.73% (n = 360,000);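 active = inhibition above its plate's cutoff, the mean inhibition of sample wells plus 3 SD, cut at about 27% in these data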;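 also: 0% = acetylcholine EC80 with DMSO and 100% = DMSO without agonist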
M4 PAM – human M4 muscarinic receptor positive allosteric modulators, primary screen, CHO-K1 cells, Fluo-8 calcium fluorescence | AID 624126, 2012 | activation, % at 3 µM | actives 0.4% (n = 360,000) | Muscarinic acetylcholine receptor M4 (Homo sapiens), P08173 | CHO-K1 hM4/Gqi5, ACh EC20; 0% = ACh EC20, 100% = maximal ACh;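 active = activation above its plate's cutoff, the mean activation of sample wells plus 3 SD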
CHRM5 agonist – human M5 muscarinic receptor agonists, primary screen, CHO-K1 cells, Fluo-8 calcium fluorescence; CHO-K1 hM5 cells; 0% DMSO wells, 100% maximal acetylcholine response; activation, % at 3 µM; actives 0.19% (n = 360,000); AID 624037, 2012;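 active = activation above the run's mean over test compounds plus 3 SD, cut at about 23% in these data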;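 also: signal is peak over basal fluorescence ratio across the kinetic read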
M5 PAM – human M5 muscarinic receptor positive allosteric modulators, primary screen, CHO-K1 cells, Fluo-8 calcium fluorescence | actives 0.3% (n = 360,000) | activation, % at 3 µM | CHO-K1 hM5, ACh EC20 PAM; 0% = ACh EC20, 100% = ACh EC100 | Muscarinic acetylcholine receptor M5 (Homo sapiens), P08912;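 active = activation above the run cutoff, the mean activation of all test compounds plus 3 SD, cut at about 18% in these data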
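Measured by: Fluo-8 calcium fluorescence; material: human M5 receptor in CHO-K1 cells; schedule: Post-acetylcholine fluorescence recording 140 s; benchmarks: low control EC20 acetylcholine (0%), high control EC100 acetylcholine (100%); read-out: Max/basal fluorescence ratio as % of EC20–EC100 ACh window; compound: single dose, 3 µM nominal final test concentration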
CHRM5 antagonist – human M5 muscarinic receptor antagonists, primary screen, CHO cells, Fluo-8 calcium fluorescence. CHO-hM5 cells, ACh EC80. Muscarinic acetylcholine receptor M5 (Homo sapiens), P08912. actives 0.59% (n = 360,000). inhibition, % at 3 µM;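 active = inhibition above a per-plate cutoff, the mean of that plate's test compounds plus 3 SD, cut at about 27% in these data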;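 also: 0% = acetylcholine EC80 with DMSO and 100% = DMSO without agonist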
Numbers without * were called inactive.

SMILES	M4 ag	M4 antag	M4 PAM	CHRM5 agonist	M5 PAM	CHRM5 antagonist
CCn1c(NCc2ccccn2)nc2c1c(=O)n(C)c(=O)n2C	2	-12	40*	2	3	-5
CCSC1=NSC2=NC(=O)/C(=C\c3coc4ccccc4c3=O)C(=N)N12	63*	38*	-22	51*	-21	63*
COC(=O)[C@H](C)NC(=O)NC(C)CCc1ccccc1 (stereo partly drawn)	2	-1	20*	-2	2	3
Cc1cccc(C)c1OCC(=O)Nc1ccc2c(c1)OCCO2	7	-17	2	-4	0	-4
CC(NC(=O)Nc1ccc([N+](=O)[O-])cc1)C(c1cccs1)N1CCCC1 (stereo not drawn)	50*	-9	-1	10	0	3
O=C(CSc1nc2sc3c(c2c(=O)n1-c1ccccc1)CCCC3)N/N=C/c1ccccc1C(=O)O	1	-4	4	-3	2	-9
CCOC(=O)Cn1cc(C(=O)C(=O)N2CCOCC2)c2ccccc21	1	1	10	-2	5	11
CCN1/C(=C/c2ccc3cc(C)ccc3[n+]2CC)Sc2cc(C)ccc21	11	17	-17	8	-22	42*
CCN(CC(=O)Nc1c(F)cccc1F)C(=O)c1ccc(-n2cncn2)c([N+](=O)[O-])c1	0	35*	-6	4	1	0
CN(C)CCCNCCCNC(=O)c1ccccn1	1	4	4	-4	0	9
CN(C)S(=O)(=O)c1ccc(Cl)c(C(=O)OCC(=O)c2ccco2)c1	3	-11	3	2	-4	1
C#CCOCCOCCOCCNc1nc(N2CCN(C(=O)[C@H](CCCCN)n3cc(CN)nn3)CC2)nc(N2CCN(C(=O)[C@H](CC(N)=O)n3cc(C(N)[C@H](C)CC)nn3)CC2)n1 (stereo partly drawn)	0	9	-2	0	-2	16
CCOc1ccc(CN2CCC(Cc3ccccc3)CC2)cc1	1	26*	-16	-21	-1	4
COc1ccc(S(=O)(=O)N2CCCCC2C(=O)O)cc1OC (stereo not drawn)	1	3	0	-3	21*	-2
COc1cc(/C=C/C(=O)O)cc(S(=O)(=O)Nc2cc(Cl)c(Cl)cc2Cl)c1OC	0	-11	18	-1	14	-11
Cc1cc(S(=O)(=O)N2CCOCC2)ccc1OCC(=O)Nc1ccc(Br)cc1F	2	-10	5	-1	4	-6
CC(=O)c1cn(CCOc2cc(C)ccc2C)c2ccccc12	12	17	-17	0	-23	33*
COc1ccc(-c2sc(Nc3ccccc3)n[n+]2-c2ccc(F)cc2)cc1Br	1	10	14	-5	-5	14
Cn1c(Cc2ccccc2)nnc1SCC(=O)N1CCCCC1	-1	95*	11	-1	2	-2
CCC(=O)C1CCCN(C(=O)CCc2nnc(C3(c4ccc(Cl)cc4)CCC3)o2)C1 (stereo not drawn)	4	-10	21*	-3	5	-12
COc1cc(OC)cc(C(=O)Nc2ccc3c(c2)n(C)c(=O)n3C)c1	2	-5	3	2	0	-8
CCOC(=O)c1ccc(N2C(=O)C(O)=C(C(C)=O)C2c2ccc([N+](=O)[O-])cc2)cc1 (stereo not drawn)	1	-2	0	4	19*	-5
Cc1ccc(C(=O)N2CCN(c3ccccn3)CC2)cc1C	2	-4	15*	2	1	11
O=C1CCC(C(=O)OCc2cc(=O)oc3ccc4ccccc4c23)=NN1	0	2	13	1	5	2
COCCN(C(=O)COC(=O)CSc1ccc2ccccc2c1)c1c(N)n(Cc2ccccc2)c(=O)[nH]c1=O	-1	-14	9	-8	1	4
SMILES	M4 ag	M4 antag	M4 PAM	CHRM5 agonist	M5 PAM	CHRM5 antagonist
COc1ccc(-c2nc3ccccn3c2NC2CCCCC2)cc1SC1CCCCC1	3	28*	-12	1	4	4
CN(C)S(=O)(=O)N1C(=O)c2ccccc2C1=O	1	2	4	-4	-2	2
Fc1cccc(F)c1-n1c(CN2CCCC2)csc1=S	21	68*	9	-7	1	2
Cc1ccc(Nc2nc(N)nc(N)c2N=O)cc1Cl	11	-3	18	45*	-4	6
C[C@H](CO)N1C[C@H](C)[C@H](CN(C)C(=O)Nc2cccc(F)c2)Oc2cc(C#CC3(O)CCCC3)ccc2S1(=O)=O	1	-18	5	0	2	-3
CC(=O)C[C@@H](O)CC(=O)[C@@H]1OC(=O)CC/C=C\Cc2ccccc21	2	-3	26*	3	12	-6
CC[C@@H]1Cc2[nH][nH]c(=O)c2[C@H](c2ccc(Cl)cc2)O1	0	-17	6	2	9	-4
COCCCN(C(C)=O)c1nc(-c2ccccc2)cs1	2	-21	44*	-4	4	-8
Cc1nc(N)sc1C(=O)N/N=C/c1ccc([N+](=O)[O-])cc1	1	-7	-5	-1	0	12
CCCCNC(=O)COCc1cc(-c2ccc3c(c2)OCO3)on1	6	-5	15*	-1	-6	8
NS(=O)(=O)c1ccc(NC(=O)C2C3C=CC(C3)C2C(=O)O)cc1 (stereo not drawn)	1	-6	10	4	18*	-10
CCCN(CCC)C(=O)c1ccc2c(c1)S(=O)(=O)c1ccccc1C2=O	3	2	0	-6	-9	30*
CCOC(=O)C1CCN(S(=O)(=O)c2ccc(CN3C(=O)c4cccnc4C3=O)cc2)CC1	1	2	0	-2	-3	8
Cn1c(=O)c2c(nc(N/N=C/c3ccncc3)n2Cc2ccccc2)n(C)c1=O	1	2	-2	5	21*	-10
O=C(O)c1cc(-c2ccc(-c3ccc(F)cc3)o2)nc2ccccc12	1	6	4	-1	-1	4
Cc1ccc(OCC(=O)N(Cc2ccco2)C2CCS(=O)(=O)C2)cc1C (stereo not drawn)	2	-7	7	3	1	-2
O=C(NCc1ccc(Cl)cc1)C(=O)NCC1OCCN1C(=O)c1ccc(Cl)cc1 (stereo not drawn)	2	3	5	-2	2	2
